Reference: paper PMC8266240 (Journal of Enzyme Inhibition and Medicinal Chemistry, 2021)
Peptide text beside a SMILES is read from it. * marks the point of attachment. Cbz = O=C(OCc1ccccc1)*; CH2F = FC*

These molecules were tested on HeLa cells (assay: Effect of inhibitors/activators on 12A-induced vacuolization in HeLa cells). Conditions: pre- or co-treated with 12A, 8 h.
Assay type: cell-based, human
In short: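 HeLa cells, alone or with the vacuolization-inducing test compound, were exposed to modulators for 8 h: pan-caspase inhibitor Z-VAD-FMK, autophagy inhibitors 3-MA and LY294002, autophagy activator rapamycin, bafilomycin A1, cycloheximide, ERK1/2 inhibitor PD98059 and JNK inhibitor SP600125. Some inhibitors were given as a 2 h pre-treatment before the test compound. Vacuoles were assessed by microscopy imaging.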
In the case of Cn1cnc(N)c2ncnc1-2 [3-methyladenine], the “effect on 12A-induced vacuolization” value is reported as “did not decrease”.
In the case of C[C@@H]1C[C@@H]([C@H](O)CC2CC(=O)NC(=O)C2)C(=O)[C@@H](C)C1 [CHX, Cycloheximide], the “effect on 12A-induced vacuolization” value is reported as “dramatically blocked the formation of vacuoles”.
CO/C1=C\C(C)=C\[C@@H](C)[C@@H](O)[C@@H](C)C/C(C)=C/C=C/[C@H](OC)[C@@H]([C@@H](C)[C@@H](O)[C@H](C)[C@@]2(O)C[C@@H](O)[C@H](C)[C@@H](C(C)C)O2)OC1=O [Baf-A1, Bafilomycin A1] was tested, and the “effect on 12A-induced vacuolization” value was “dramatically blocked the formation of vacuoles”.
With O=c1cc(N2CCOCC2)oc2c(-c3ccccc3)cccc12 [LY294002] the “effect on 12A-induced vacuolization” value was “did not decrease”.
In the case of CO[C@H]1C[C@@H]2CC[C@@H](C)[C@@](O)(O2)C(=O)C(=O)N2CCCC[C@H]2C(=O)O[C@H]([C@H](C)C[C@@H]2CC[C@@H](O)[C@H](OC)C2)CC(=O)[C@H](C)/C=C(\C)[C@@H](O)[C@@H](OC)C(=O)[C@H](C)C[C@H](C)/C=C/C=C/C=C/1C [rapamycin], the “effect on 12A-induced vacuolization” value is reported as “failed to promote”.
COC(=O)C[C@H](NC(=O)[C@H](C)NC(=O)[C@@H](NC(=O)OCc1ccccc1)C(C)C)C(=O)CF [Z-VAD-FMK] (Cbz-Val-Ala-Asp(OMe)-CH2F) was tested, and the “effect on 12A-induced vacuolization” value was “not inhibited”.
With COc1cccc(-c2cc(=O)c3ccccc3o2)c1N [PD98059] the “effect on 12A-induced vacuolization” value was “significantly decreased”.
For Oc1c2ccccc2c2c3c(cccc13)N=N2 [SP600125], the “effect on 12A-induced vacuolization” value was “significantly decreased”.
